Laboratory results taken from ChEMBL document CHEMBL3875197, “Design, synthesis and pharmacological evaluation of 4-hydroxyphenylglycine and 4-hydroxyphenylglycinol derivatives as GPR88 agonists” (Bioorg Med Chem, 2017).
Activity calls are given as the source filed them. No cut-off for these calls is given here.

target: T1, G protein-coupled receptor 88 (Homo sapiens, UniProt Q9GZN0); assay: Agonist activity at PPLS-HA-tagged-GPR88 (unknown origin) expressed in CHO cells assessed as inhibition of forskolin-stimulated cAMP production measured after 30 mins by TR-FRET assay; type: functional, cell-based
T1 sequence (Q9GZN0 whole entry): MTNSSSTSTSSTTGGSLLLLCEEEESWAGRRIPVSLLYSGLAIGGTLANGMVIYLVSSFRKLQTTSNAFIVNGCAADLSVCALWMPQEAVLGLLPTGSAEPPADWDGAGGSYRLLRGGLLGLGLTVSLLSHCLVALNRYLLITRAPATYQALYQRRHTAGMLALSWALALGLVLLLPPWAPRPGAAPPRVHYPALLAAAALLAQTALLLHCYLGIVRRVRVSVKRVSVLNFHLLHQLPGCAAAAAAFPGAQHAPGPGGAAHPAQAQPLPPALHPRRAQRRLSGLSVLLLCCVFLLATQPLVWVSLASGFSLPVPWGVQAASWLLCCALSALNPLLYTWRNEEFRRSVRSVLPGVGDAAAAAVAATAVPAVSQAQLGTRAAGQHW

`CCCC(C)COc1ccc([C@H](CO)NC(=O)Cc2ccccc2)cc1` (stereo not given in full) and `CCCC(C)COc1ccc([C@H](CO)NC(=O)CCc2ccccc2)cc1` (stereo not given in full) are within 1.5-fold of each other in EC50: 0.487 µM for the first, 0.345 µM for the second.

First: CCCC(C)COc1ccc([C@@H](NC(=O)Cc2ccccc2)C(=O)OC)cc1 (stereo not given in full)
Second: CCCC(C)COc1ccc([C@@H](NC(=O)Cc2ccccc2F)C(=O)OC)cc1 (stereo not given in full)
The EC50 of the first is 3-fold lower: 2.63 µM for the first, 7.87 µM for the second. The first is the more potent here.

Going from `CCCC(C)COc1ccc([C@H](CO)NC(=O)CCCc2ccccc2)cc1` (stereo not given in full) to `CCCC(C)COc1ccc([C@H](CO)NC(=O)[C@@H](CC)c2ccccc2)cc1` (stereo not given in full), the EC50 falls from 1.44 µM to 0.145 µM (9.9-fold).

Compared with `CCCC(C)COc1ccc([C@H](CN=[N+]=[N-])NC(=O)[C@@H](C)c2ccccc2)cc1` (stereo not given in full), `CCCC(C)COc1ccc([C@@H](NC(=O)[C@@H](C)c2ccccc2)C(=O)O)cc1` (stereo not given in full) is higher in EC50: 0.134 µM for the first, greater than 10 µM for the second.

Compared with `CCCC(C)COc1ccc([C@@H](NC(=O)C(C)C2CCCCC2)C(=O)OC)cc1` (mixture of isomers), `CCCC(C)COc1ccc([C@@H](NC(=O)[C@@H](C)c2ccccc2)C(=O)OC)cc1` (stereo not given in full) is lower in EC50: greater than 10 µM for the first, 0.538 µM for the second. The second is the more potent here.

Compared with `CCCC(C)COc1ccc([C@@H](NC(=O)Cc2ccc(C)cc2)C(=O)OC)cc1` (stereo not given in full), `CCCC(C)COc1ccc([C@@H](NC(=O)Cc2ccc(F)cc2)C(=O)OC)cc1` (stereo not given in full) is 1.6-fold higher in EC50: 3.7 µM for the first, 5.86 µM for the second. The first is the more potent here.

First: CCCC(C)COc1ccc([C@@H](NC(=O)Cc2ccc(OC)cc2)C(=O)OC)cc1 (stereo not given in full)
Second: CCCC(C)COc1ccc([C@@H](NC(=O)Cc2ccc(C#N)cc2)C(=O)OC)cc1 (stereo not given in full)
The EC50 of the first is lower: 9.57 µM for the first, greater than 10 µM for the second. The first is the more potent here.

Compared with `CCCC(C)COc1ccc([C@@H](NC(=O)Cc2cccc(F)c2)C(=O)OC)cc1` (stereo not given in full), `CCCC(C)COc1ccc([C@@H](NC(=O)[C@@H](CC)c2ccccc2)C(=O)OC)cc1` (stereo not given in full) is 6.7-fold lower in EC50: 3.91 µM for the first, 0.583 µM for the second. The second is the more potent here.

target: T1, G protein-coupled receptor 88; assay: Agonist activity at PPLS-HA-tagged-GPR88 (unknown origin) expressed in CHO cells assessed as inhibition of forskolin-stimulated cAMP production at 1 uM measured after 30 mins by TR-FRET assay; type: functional, cell-based
Method in brief: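 Stable PPLS-HA-GPR88 CHO cells lifted with versene, 4,000 cells/well in HBSS with 5 mM HEPES, 0.1% BSA and 0.5 mM IBMX (pH 7.4). Single 1 μM test compound plus forskolin (300 nM at 4× final), 30 min at RT. Eu-cAMP tracer and ULight-anti-cAMP added, TR-FRET read (ex 337 nm) after 1 h at RT. Activity expressed as percentage of reference-agonist TR-FRET signal.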

For `CCCC(C)COc1ccc([C@@H](NC(=O)Cc2ccccc2)C(=O)OC)cc1` (stereo not given in full), the agonist activity call was “Active”.
With `CCCC(C)COc1ccc([C@@H](NC(=O)[C@@H](C)c2ccccc2)C(=O)OC)cc1` (stereo not given in full) the agonist activity call was “Active”.
With `CCCC(C)COc1ccc([C@@H](NC(=O)[C@H](C)c2ccccc2)C(=O)OC)cc1` (stereo not given in full) the agonist activity call was “Active”.
For `CCCC(C)COc1ccc([C@@H](NC(=O)[C@@H](CC)c2ccccc2)C(=O)OC)cc1` (stereo not given in full), the agonist activity call was “Active”.
